Data from ChEMBL document CHEMBL5705897, “Characterization of WZ4003 and HTH-01-015 as selective inhibitors of the LKB1-tumour-suppressor-activated NUAK kinases” (Biochem J, 2014).
Calls of active or inactive are those of the source. The rule behind the calls is not given here.

Assays:
[1] = molecular target: Ribosomal protein S6 kinase alpha-1 (Homo sapiens) (UniProt Q15418); test: Inhibition of recombinant human N-terminal His6-tagged RSK1 (1 to 735 residues) expressed in baculovirus infected Sf21 cells assessed as remaining activity at 1 uM using KKLNRTLSVA as substrate incubated for 30 mins in presence of [gamma-33P]ATP by filter binding method relative to control
Outline: (§1)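 Screened at the International Centre for Protein Kinase Profiling against a 140-kinase panel, with inhibitor at 0.1 or 1 μM; activity expressed as percentage of DMSO control reactions, mean of triplicate reactions.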

U2OS = test: Inhibition of cell invasion in human U2OS cells at 10 uM incubated for 16 hrs by matrigel based transwell assay; type: functional
Outline: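 Growth-factor-reduced Matrigel Transwell invasion: U2OS cells serum-deprived 2 h, detached, 2.5×10^5 cells in DMEM/1% BSA added to upper chambers in triplicate, DMEM/10% FBS as chemoattractant below; 16 h at 37 °C, 5% CO2 with or without 10 μM inhibitor in both compartments; cells on lower filter face fixed, stained, imaged ×10 and counted; mean ± S.D.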

[2] = molecular target: Serine/threonine-protein kinase D1 (Homo sapiens) (UniProt Q15139); test: Inhibition of recombinant human N-terminal His6-tagged PKD1 (2 to 912 residues) expressed in baculovirus infected Sf21 cells assessed as remaining activity at 1 uM using KKLNRTLSVA as substrate incubated for 30 mins in presence of [gamma-33P]ATP by filter binding method relative to control; outline: as §1
[3] = molecular target: MAP/microtubule affinity-regulating kinase 3 (Homo sapiens) (UniProt P27448); test: Inhibition of recombinant human N-terminal His6-tagged MARK3 (2 to 729 residues) expressed in baculovirus infected Sf21 cells assessed as remaining activity at 1 uM using CHKtide as substrate incubated for 30 mins in presence of [gamma-33P]ATP by filter binding method relative to control; outline: as §1
[4] = molecular target: cAMP-dependent protein kinase catalytic subunit alpha (Homo sapiens) (UniProt P17612); test: Inhibition of recombinant human N-terminal GST-tagged PKAalpha (2 to 351 residues) expressed in Escherichia coli assessed as remaining activity at 1 uM using Kemptide as substrate incubated for 30 mins in presence of [gamma-33P]ATP by filter binding method relative to control; outline: as §1
[5] = molecular target: Platelet-derived growth factor receptor alpha (Homo sapiens) (UniProt P16234); test: Inhibition of recombinant human PDGFRalpha (551 to 10589 residues) expressed in baculovirus infected Sf21 cells assessed as remaining activity at 1 uM using KKKKEEIYFFFG as substrate incubated for 30 mins in presence of [gamma-33P]ATP by filter binding method relative to control; outline: as §1
[6] = molecular target: Serine/threonine-protein kinase Chk1 (Homo sapiens) (UniProt O14757); test: Inhibition of recombinant human N-terminal GST-tagged CHK1 (1 to 476 residues) expressed in baculovirus infected Sf21 cells assessed as remaining activity at 1 uM using CHKtide as substrate incubated for 30 mins in presence of [gamma-33P]ATP by filter binding method relative to control; outline: as §1
[7] = test system: Ribosomal protein S6 kinase beta-1 (Homo sapiens), P23443 [T412E]; test: Inhibition of recombinant human His6-tagged S6K1 T412E mutant (1 to 421 residues) expressed in baculovirus infected Sf21 cells assessed as remaining activity at 1 uM using KKRNRTLTV as substrate incubated for 30 mins in presence of [gamma-33P]ATP by filter binding method relative to control
Outline: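 Run within a 140-kinase specificity panel at the International Centre for Protein Kinase Profiling. Compounds were dissolved in DMSO and tested in vitro at 0.1 or 1 μM. Activity is expressed as percentage of kinase activity in DMSO control reactions, as the mean ± S.D. of triplicate reactions.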

MAP/microtubule affinity-regulating kinase 3 (Homo sapiens), sequence (P27448 whole entry, looked up, the tested form may be a part): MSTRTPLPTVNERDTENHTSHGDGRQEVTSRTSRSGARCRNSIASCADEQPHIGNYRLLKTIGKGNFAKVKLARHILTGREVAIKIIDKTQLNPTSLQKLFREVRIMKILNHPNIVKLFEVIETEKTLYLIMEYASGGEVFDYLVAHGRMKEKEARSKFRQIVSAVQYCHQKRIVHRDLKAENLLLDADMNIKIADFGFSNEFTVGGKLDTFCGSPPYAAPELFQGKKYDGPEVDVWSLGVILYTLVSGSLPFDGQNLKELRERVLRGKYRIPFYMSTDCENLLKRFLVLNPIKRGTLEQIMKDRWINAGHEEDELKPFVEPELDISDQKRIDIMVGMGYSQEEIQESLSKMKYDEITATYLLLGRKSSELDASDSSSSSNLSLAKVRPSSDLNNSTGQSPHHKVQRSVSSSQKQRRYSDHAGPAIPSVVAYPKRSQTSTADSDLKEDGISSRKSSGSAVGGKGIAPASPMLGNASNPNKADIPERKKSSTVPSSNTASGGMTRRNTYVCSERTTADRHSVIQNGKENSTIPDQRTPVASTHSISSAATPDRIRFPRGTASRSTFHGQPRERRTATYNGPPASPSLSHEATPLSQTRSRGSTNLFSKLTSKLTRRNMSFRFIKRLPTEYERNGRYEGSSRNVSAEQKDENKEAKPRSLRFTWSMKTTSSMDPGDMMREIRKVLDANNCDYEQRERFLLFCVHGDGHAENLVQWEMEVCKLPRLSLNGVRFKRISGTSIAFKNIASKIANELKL
Serine/threonine-protein kinase Chk1 (Homo sapiens), sequence (O14757 whole entry, the tested form may be a part): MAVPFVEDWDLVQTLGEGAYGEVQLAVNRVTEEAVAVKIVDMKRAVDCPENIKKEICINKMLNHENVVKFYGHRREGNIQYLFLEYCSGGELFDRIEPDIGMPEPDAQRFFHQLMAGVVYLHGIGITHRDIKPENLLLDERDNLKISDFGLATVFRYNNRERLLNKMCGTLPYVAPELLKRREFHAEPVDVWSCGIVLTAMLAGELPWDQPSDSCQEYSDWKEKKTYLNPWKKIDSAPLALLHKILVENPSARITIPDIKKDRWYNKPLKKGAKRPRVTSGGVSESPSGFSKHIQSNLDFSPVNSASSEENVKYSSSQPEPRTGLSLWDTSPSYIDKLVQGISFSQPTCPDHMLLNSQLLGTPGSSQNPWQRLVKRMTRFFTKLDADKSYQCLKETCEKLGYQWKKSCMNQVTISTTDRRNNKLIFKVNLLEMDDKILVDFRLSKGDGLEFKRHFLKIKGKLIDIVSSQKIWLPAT
Ribosomal protein S6 kinase alpha-1 (Homo sapiens), sequence (Q15418 whole entry, the tested form may be a part): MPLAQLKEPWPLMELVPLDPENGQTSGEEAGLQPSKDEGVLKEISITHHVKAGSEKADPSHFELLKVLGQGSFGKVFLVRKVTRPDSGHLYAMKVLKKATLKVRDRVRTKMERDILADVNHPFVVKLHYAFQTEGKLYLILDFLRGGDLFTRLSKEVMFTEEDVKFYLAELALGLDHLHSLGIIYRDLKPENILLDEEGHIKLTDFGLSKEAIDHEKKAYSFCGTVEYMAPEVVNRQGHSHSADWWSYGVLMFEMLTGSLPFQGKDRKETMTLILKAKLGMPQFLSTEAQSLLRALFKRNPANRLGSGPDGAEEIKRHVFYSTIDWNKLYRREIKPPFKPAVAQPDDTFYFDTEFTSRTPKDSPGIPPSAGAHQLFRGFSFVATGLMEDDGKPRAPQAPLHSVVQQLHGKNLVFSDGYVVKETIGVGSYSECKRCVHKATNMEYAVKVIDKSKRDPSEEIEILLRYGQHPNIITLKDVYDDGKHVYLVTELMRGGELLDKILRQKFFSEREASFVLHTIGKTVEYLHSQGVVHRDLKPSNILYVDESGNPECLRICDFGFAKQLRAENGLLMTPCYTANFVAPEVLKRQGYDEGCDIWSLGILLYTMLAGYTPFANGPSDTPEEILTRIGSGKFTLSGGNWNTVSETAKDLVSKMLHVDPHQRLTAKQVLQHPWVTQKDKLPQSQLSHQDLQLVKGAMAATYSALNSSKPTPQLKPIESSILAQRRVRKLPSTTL
Platelet-derived growth factor receptor alpha (Homo sapiens), sequence (P16234 whole entry, the tested form may be a part): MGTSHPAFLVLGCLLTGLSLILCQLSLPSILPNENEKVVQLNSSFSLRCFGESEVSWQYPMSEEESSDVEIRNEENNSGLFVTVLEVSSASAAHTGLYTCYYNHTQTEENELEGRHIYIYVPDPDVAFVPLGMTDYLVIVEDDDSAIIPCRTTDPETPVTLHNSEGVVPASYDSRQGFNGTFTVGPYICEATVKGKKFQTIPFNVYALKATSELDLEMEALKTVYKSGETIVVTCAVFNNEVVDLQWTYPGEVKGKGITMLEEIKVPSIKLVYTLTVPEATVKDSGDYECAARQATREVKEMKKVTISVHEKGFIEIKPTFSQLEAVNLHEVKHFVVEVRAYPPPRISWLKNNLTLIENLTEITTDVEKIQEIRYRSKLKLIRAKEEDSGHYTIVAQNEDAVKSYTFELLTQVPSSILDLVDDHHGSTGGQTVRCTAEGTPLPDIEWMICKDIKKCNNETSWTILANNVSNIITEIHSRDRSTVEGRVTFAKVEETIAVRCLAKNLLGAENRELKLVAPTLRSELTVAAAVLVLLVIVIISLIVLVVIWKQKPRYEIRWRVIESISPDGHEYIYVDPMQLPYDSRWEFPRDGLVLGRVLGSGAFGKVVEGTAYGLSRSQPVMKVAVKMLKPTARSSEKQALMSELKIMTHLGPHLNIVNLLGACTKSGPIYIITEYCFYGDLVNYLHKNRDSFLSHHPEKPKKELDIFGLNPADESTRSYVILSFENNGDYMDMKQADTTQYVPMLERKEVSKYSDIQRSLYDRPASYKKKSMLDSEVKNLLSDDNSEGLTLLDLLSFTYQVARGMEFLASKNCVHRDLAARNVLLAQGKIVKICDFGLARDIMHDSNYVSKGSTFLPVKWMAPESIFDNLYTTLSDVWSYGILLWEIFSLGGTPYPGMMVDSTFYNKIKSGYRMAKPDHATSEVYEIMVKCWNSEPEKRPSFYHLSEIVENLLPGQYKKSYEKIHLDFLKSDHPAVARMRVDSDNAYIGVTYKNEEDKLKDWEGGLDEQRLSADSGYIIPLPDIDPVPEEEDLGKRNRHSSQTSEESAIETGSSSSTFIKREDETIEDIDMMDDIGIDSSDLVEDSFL
Ribosomal protein S6 kinase beta-1 (Homo sapiens), P23443 [T412E], sequence (P23443 whole entry T412E, looked up, the tested form may be a part): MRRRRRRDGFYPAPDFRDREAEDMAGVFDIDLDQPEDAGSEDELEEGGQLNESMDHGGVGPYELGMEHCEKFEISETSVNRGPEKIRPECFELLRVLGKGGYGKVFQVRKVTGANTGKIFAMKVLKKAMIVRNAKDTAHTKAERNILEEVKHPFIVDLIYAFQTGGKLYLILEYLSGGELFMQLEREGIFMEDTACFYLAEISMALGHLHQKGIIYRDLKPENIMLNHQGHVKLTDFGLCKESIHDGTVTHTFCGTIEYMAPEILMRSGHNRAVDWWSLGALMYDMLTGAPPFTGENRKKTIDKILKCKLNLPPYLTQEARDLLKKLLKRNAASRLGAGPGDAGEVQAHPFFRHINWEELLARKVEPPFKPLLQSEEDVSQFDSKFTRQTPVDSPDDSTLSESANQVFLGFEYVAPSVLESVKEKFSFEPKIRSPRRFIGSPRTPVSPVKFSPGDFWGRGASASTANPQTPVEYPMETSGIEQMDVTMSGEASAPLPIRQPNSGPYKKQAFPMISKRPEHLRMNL
Serine/threonine-protein kinase D1 (Homo sapiens), sequence (Q15139 whole entry, the tested form may be a part): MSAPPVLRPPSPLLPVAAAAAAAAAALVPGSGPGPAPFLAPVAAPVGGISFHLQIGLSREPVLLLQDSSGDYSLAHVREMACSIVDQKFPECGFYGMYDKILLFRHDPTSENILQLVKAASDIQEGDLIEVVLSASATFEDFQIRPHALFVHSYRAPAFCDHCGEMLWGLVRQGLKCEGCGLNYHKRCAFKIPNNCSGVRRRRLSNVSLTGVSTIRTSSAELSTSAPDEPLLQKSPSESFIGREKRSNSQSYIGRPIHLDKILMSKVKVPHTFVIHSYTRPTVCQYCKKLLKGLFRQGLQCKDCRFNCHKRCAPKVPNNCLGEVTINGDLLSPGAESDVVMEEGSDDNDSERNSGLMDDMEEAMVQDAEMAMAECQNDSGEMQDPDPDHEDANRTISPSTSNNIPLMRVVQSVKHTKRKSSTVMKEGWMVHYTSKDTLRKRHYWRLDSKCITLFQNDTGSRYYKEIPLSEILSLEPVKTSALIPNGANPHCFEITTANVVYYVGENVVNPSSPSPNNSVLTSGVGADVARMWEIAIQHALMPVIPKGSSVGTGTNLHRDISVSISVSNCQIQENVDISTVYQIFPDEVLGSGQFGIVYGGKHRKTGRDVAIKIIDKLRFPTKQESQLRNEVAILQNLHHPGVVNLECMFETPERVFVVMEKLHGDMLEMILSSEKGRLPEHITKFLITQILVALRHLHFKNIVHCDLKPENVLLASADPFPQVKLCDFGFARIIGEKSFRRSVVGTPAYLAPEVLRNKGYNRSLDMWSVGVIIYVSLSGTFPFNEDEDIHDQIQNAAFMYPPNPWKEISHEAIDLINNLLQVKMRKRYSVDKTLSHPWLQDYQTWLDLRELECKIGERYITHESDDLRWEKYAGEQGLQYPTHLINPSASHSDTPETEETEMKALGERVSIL

`CCC(=O)Nc1cccc(Oc2nc(Nc3ccc(N4CCN(C)CC4)cc3OC)ncc2Cl)c1` was tested, and the Activity [1] was 67%, the inhibition (U2OS) was “Active” and the Activity [2] was 57%. It also gave an Activity [3] of 51%, an Activity [4] of 84% and an Activity [5] of 96%. It also gave an Activity [6] of 58% and an Activity [7] of 83%.
